Bioassay records from PubChem.
CHO-K1 Ca antag = M1 antagonist counterscreen hit in parental CHO-K1 cells. ATP-induced calcium, Fluo-8 fluorescence. inhibition, % at 3 µM. 360,000 tested, 0.6% active;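 active = inhibition above a per-plate cutoff, the plate's mean sample inhibition plus 3 SD, cut at about 24% in these data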
OX1R antag-1 = OX1R (human) antagonism | O43613 | OX1R-expressing cells, FRET antagonist read-out | inhibition, % at 6.6 µM | 330,000 tested, 1.8% active | AID 485270; in the data active = inhibition mostly above about 38%, no sharp cut-off; inactive = mostly below about 40%
Target sequence (O43613 whole entry, looked up): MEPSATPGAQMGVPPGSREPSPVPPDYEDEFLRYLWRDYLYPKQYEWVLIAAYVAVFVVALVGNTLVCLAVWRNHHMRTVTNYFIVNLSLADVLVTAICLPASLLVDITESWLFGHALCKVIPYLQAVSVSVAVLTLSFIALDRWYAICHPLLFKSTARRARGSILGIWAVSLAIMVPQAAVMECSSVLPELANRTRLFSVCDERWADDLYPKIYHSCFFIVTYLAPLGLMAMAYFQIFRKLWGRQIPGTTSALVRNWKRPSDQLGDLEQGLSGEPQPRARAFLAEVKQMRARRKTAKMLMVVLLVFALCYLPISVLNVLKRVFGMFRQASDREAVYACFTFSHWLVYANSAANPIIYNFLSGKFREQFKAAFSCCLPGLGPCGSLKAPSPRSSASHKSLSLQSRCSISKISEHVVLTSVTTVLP
CHO parental Ca = counter-screen: ATP calcium response change in parental CHO cells | parental CHO-K1, ATP-induced calcium, Fluo-8 fluorescence | inhibition, % at 5.6 µM | 330,000 tested, 0.63% active | AID 463079;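 active = inhibition above that plate's mean sample inhibition plus 3 SD, cut at about 26% in these data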
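test system = CHO parental line | reagent = ATP stimulus | measured by = intracellular calcium via Fluo-8 no-wash fluorescent dye | control set = ATP and no-ATP DMSO wells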
M1 PAM parental = counter-screen for M1 PAMs: effect in parental CHO-K1 cells; activation, % at 3 µM; 360,000 tested, 0.02% active; ATP EC20, Fluo-8 calcium fluorescence; 0% at ATP EC20, 100% at ATP max;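 active = activation above the run cutoff, the mean activation of all test compounds plus 3 SD, cut at about 40% in these data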;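 also: peak over basal fluorescence ratio in a 140 s read after ATP addition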
M1 ag parental = M1 agonist counterscreen hit in parental CHO-K1 cells; 360,000 tested, 0.48% active; Fluo-8 calcium fluorescence; scaled to maximal ATP response, vehicle zero; activation, % at 3 µM; in the data active = activation above about 15%;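 also: untransfected CHO-K1 host cells lacking M1 receptor as counterscreen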
OX1R antag-2 = human HCRTR1 antagonism | O43613 | CHO/OX1R cells, Fluo-8 calcium fluorescence, orexin A | inhibition, % at 5 µM | 330,000 tested, 0.43% active;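 active = inhibition above its plate's threshold, mean inhibition of all tested compounds on the plate plus 3 SD, cut at about 37% in these data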
OX1R Fluo8 conf = OX1R (human) antagonism, confirmed; 1,100 tested, 38% active; inhibition, % at 5 µM; shares compounds with OX1R antag-2; CHO/OX1R cells, orexin A calcium Fluo-8 fluorescence; in the data active = inhibition above about 29%
CHO Ca counter = counter-screen: parental CHO calcium response change, triplicate. inhibition, % at 5.6 µM. parental CHO-K1, ATP-induced calcium, Fluo-8 fluorescence. shares compounds with OX1R antag-2. 1,100 tested, 9.3% active;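 active = inhibition above a per-plate limit, the mean inhibition of that plate's test compounds plus 3 SD, cut at about 25% in these data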
Numbers stand for hits; . = inactive; / = no result shown. This is a sample that favours compounds with a hit; in the whole collection about 2.9% have one here.

SMILES | CHO-K1 Ca antag | OX1R antag-1 | CHO parental Ca | M1 PAM parental | M1 ag parental | OX1R antag-2 | OX1R Fluo8 conf | CHO Ca counter
COc1ccc(OC)c(C=C2CCc3ccccc3C2=O)c1 | . | / | / | . | . | / | / | /
Cc1cc(C(=O)OCC(=O)N2CCC(C)CC2)c2ccccc2n1 | . | . | . | . | . | . | / | /
Cc1ccc(Cn2cc(SCC(=O)Nc3nccs3)c3ccccc32)cc1 | . | . | . | . | . | . | / | /
NS(=O)(=O)c1ccc(CCNC(=O)CSc2nc3ccccc3c(=O)n2CC2CCCO2)cc1 (stereo not drawn) | . | . | . | . | . | . | / | /
CCN(CC)S(=O)(=O)c1ccc(C)c(NC(=O)Cn2cnc3cc([N+](=O)[O-])ccc3c2=O)c1 | . | . | . | . | . | . | / | /
O=C(NCC1CCCO1)C1CCN(C2CCN(CCCC3CCCC3)CC2)CC1 (stereo not drawn) | . | . | . | . | . | . | / | /
CCN(CC)S(=O)(=O)c1ccc(N2CCCC2)c(NC(=O)c2ccc(N3CCCC3=O)cc2)c1 | . | . | . | . | . | . | / | /
CNc1cncc(-c2ccc(F)cc2F)n1 | . | / | / | . | . | / | / | /
CCCn1c(=O)[nH]c(=O)c2c1nc(-c1ccc(C#N)cc1)n2CCOC | . | . | . | . | . | . | / | /
COc1ccc(C[C@H]2CN3C(=NC[C@H]3Cc3ccccc3)N2CCNC(=O)c2ccc(C)c(Br)c2)cc1 | . | . | . | . | . | . | 32 | .
COc1ccc(OC)c(S(=O)(=O)Nc2cccc3ccc(O)cc23)c1 | . | . | . | . | . | . | / | /
CCOC(=O)[C@@H](C)N(Cc1ccc(OC)cc1)S(=O)(=O)N(Cc1ccccc1)[C@H](C(=O)OC)C(C)C | . | . | . | . | . | 50 | . | 58
O=C(NCc1nc(-c2ccc(C(F)(F)F)cc2)no1)Nc1cc(Cl)cc(Cl)c1 | 35 | . | . | . | . | . | . | 48
COc1ccc2[nH]c(=O)c(CN(Cc3cccs3)S(=O)(=O)c3cccc4nsnc34)cc2c1 | . | . | . | . | . | . | / | /
COc1ccc(CNC(=O)Cc2nn(C)c(=O)c3ccccc23)cc1 | 24 | . | . | . | . | . | . | 33
CCNC(=O)C(=O)NCC1CCCN1S(=O)(=O)c1cccs1 (stereo not drawn) | . | . | . | . | . | . | / | /
CCOc1cc(OCC)cc(C(=O)NCc2ccco2)c1 | . | . | . | . | . | . | / | /
O=S(=O)(NC1CCSc2ccccc21)c1ccc(Cl)nc1 (stereo not drawn) | . | . | . | . | . | 52 | . | .
Cc1cc(C)n2nc(C(=O)OCC(=O)N(C)C3CCCCC3)nc2n1 | . | . | . | . | . | . | / | /
O=C(Nc1nnc(-c2ccccc2Cl)o1)c1nc2ccccc2s1 | . | . | . | . | 48 | . | . | .
COc1ccc(NC(=O)CSc2nnc(NC(=O)C3CCC3)s2)c(OC)c1 | . | . | . | . | . | . | / | /
O=C(Cc1ccccc1[N+](=O)[O-])NCC(O)c1ccc2c(c1)OCO2 (stereo not drawn) | . | / | / | . | . | / | / | /
O=C(CCN1C(=O)c2ccccc2C1=O)OCN1C(=O)c2ccccc2C1=O | . | . | . | . | . | . | / | /
Cc1cc2oc(=O)cc(CN3CCCCC3C)c2cc1C (stereo not drawn) | . | . | . | . | . | . | / | /
COc1ccc(C)cc1NC(=O)C(OC(=O)CNC(=O)c1ccc(Oc2ccccc2)cc1)c1ccccc1 (stereo not drawn) | . | . | . | . | . | . | / | /
CCOC(=O)C1Nc2ccc(C(F)(F)F)cc2C2c3ccccc3CC12 (stereo not drawn) | . | . | . | . | . | . | / | /
Cc1cccc(-c2nnc(-c3cccc(NC(=O)Cc4cccs4)c3)o2)c1 | . | . | . | . | . | 65 | . | .
C/C(=N\N=c1/sc2ccccc2n1C)c1ccc(N2CCOCC2)cc1 | . | . | . | . | . | . | / | /
O=C(COc1ccc2ccc(=O)oc2c1)Nc1cccc(S(=O)(=O)N2CCCCC2)c1 | . | . | . | . | 17 | . | . | .
